Compound activity deposited in PubChem BioAssay by Johns Hopkins Ion Channel Center.
MrgX1 allo act – allosterically activates human MrgX1 receptor signaling. Q96LB2. MrgX1-HEK293, Fluo-4 calcium flux, FDSS; hits give high values. B-score at 10 µM. 0.63% of 310,000 active;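 active = plate-corrected calcium response at least 3 library SD above typical, normal starting fluorescence, not activating the receptor alone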;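 note: compound read alongside a low EC10 to EC30 dose of BAM8-22 agonist; peak minus trough fluorescence over baseline measured at the second addition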
Target sequence (Q96LB2 whole entry, looked up): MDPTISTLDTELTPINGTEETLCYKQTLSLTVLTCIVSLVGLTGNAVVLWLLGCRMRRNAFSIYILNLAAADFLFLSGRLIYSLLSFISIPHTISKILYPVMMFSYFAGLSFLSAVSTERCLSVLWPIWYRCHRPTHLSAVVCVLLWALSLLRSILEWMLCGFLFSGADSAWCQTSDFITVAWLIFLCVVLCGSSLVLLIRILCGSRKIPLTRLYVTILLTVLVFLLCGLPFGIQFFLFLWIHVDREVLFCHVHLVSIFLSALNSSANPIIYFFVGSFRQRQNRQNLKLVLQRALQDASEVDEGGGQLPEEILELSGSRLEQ
MrgX1 agonist – agonists of human MrgX1 receptor; Q96LB2; MrgX1-HEK293 cells, Fluo-4 calcium fluorescence, agonist mode; hits give high values; B-score at 10 µM; 0.44% of 310,000 active; AID 588627;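 active = calcium response B-score plate-corrected fluorescence ratio at least 3 library SD, with starting fluorescence B-score inside 5 SD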
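Material: MrgX1-expressing HEK293 cells; input: 15,000 cells per well; doses: test compound given as first of three sequential additions; schedule: overnight plating before 1 h dye loading; technique: Fluo-4 NW calcium-flux fluorescence, kinetic read; evaluation: baseline-normalised fluorescence change ratio, B-scored; control set: plate-wise positive and negative controls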
MrgX1 antagonist – antagonists of human MrgX1 receptor | Q96LB2 | MRGX1-HEK293 calcium flux, Fluo-4, BAM8-22 antagonism; hits give low values | B-score at 10 µM | 1.3% of 310,000 active | AID 588676;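 active = calcium-response B-score plate-corrected more than 3 library SD below zero, starting fluorescence within 5 deviations, no agonist response on first addition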;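 note: peak minus trough fluorescence over baseline after final BAM8-22 challenge near maximal dose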
RGS4 pot – potentiators or activators of RGS4. B-score at 10 µM. 0.92% of 310,000 active. HEK293 M3R/inducible RGS4, carbachol calcium flux Fluo4; hits give low values. AID 463111;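 active = B-score of the integrated calcium signal more than 4 SD below the library mean, with starting fluorescence not abnormally high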;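 note: negative B-score means reduced calcium response which marks RGS4 activation or potentiation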
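System – HEK293 FlpIn-TREx cells, stable M3R, doxycycline-inducible RGS4 · Reagent – ECmax carbachol challenge · Times – compound preincubation 20 min at room temperature before agonist · Technique – Fluo4 fluorescence kinetic imaging of calcium · Measure – B score of integrated Fluo4 ratio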
RGS4 inh – inhibitors of human RGS4 | 0.45% of 310,000 active | HEK293 M3R/RGS4 inducible, Fluo-4 calcium flux; hits give high values; triggered by carbachol at its EC20 | P49798 | B-score at 10 µM;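 active = B-score, a plate-corrected calcium signal, over three deviations above library mean, with baseline fluorescence within five deviations of library mean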;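 note: RGS4 expression induced by doxycycline in cells with stable M3 receptor; B-score is computed from the integrated fluorescence ratio over baseline after carbachol; higher B-score means a larger calcium signal and so more RGS4 inhibition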
Target sequence (P49798 whole entry, looked up): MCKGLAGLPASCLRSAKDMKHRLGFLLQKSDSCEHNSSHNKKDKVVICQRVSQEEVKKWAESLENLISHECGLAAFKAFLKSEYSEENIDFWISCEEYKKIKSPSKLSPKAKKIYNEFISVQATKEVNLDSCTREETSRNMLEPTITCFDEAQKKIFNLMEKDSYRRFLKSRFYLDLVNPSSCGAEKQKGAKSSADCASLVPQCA
RGS4 block valid – validation of RGS4 inhibitors; shares compounds with RGS4 inh; HEK293 M3R/RGS4, carbachol calcium Fluo-4 fluorescence; carbachol added at its EC20; 0 = buffer wells, 100 = carbachol control; calcium response, % at 10 µM; 65% of 1,700 active; AID 492999;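 active = duplicate-averaged calcium response above the buffer-only control mean plus 5 SD of those controls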;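 note: integrated fluorescence ratio F max minus min over baseline F0; higher response in RGS4-induced cells means RGS4 inhibition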
RGS4 uninduced – non-induced cell nonspecific activity of RGS4 inhibitors | HEK293 M3R non-induced, carbachol calcium Fluo-4; submaximal (EC20) carbachol stimulus; buffer wells 0%, carbachol control wells 100% | 20% of 1,900 active | AID 493000 | activity (percent), % at 10 µM | shares compounds with RGS4 inh; call rule not given here;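 note: RGS4 induction absent so cells express M3R without RGS4; higher means more calcium signal and flags a non-specific hit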
M3R basal Ca ctr – second counter-screen for RGS4 inhibitors: non-induced cells without carbachol | calcium response (agonist-mode artifact), % at 10 µM | shares compounds with RGS4 inh | HEK293 M3R/RGS4 non-induced, Fluo-4 calcium, no carbachol; normalised: buffer wells 0%, carbachol wells 100% | 22% of 1,900 active | AID 493001;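 active = duplicate-averaged calcium rise in uninduced cells above buffer wells' mean plus 5 SD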
Numbers stand for hits; – = inactive; · = not tested or not shown. In the library only some 3.5% were active in any assay of this set; here they are far more common.

SMILES	MrgX1 allo act	MrgX1 agonist	MrgX1 antagonist	RGS4 pot	RGS4 inh	RGS4 block valid	RGS4 uninduced	M3R basal Ca ctr
COC(=O)c1cc(=O)n(Cc2ccco2)c(=Nc2ccc(F)c(Cl)c2)s1	–	–	–	–	–	·	–	–
COc1cccc(/C=N/c2sc(Cc3ccccc3)c(C)c2C(N)=O)c1O	–	–	–	–	5	24%	36%	–
O=C(OCC(=O)N1CCN(c2ccccc2)CC1)c1ccc(O)cc1O	–	–	–	–	–	·	·	·
CC(C)N1CCC(NC(=O)Nc2ccc3c(c2)OCO3)CC1	–	–	–	–	–	·	·	·
O=C(CCc1ccccc1)NCc1ccc(F)cc1	–	–	–	–	–	·	·	·
O=C(Nc1ccc(Cl)cc1)NC1CCCC1Cc1ccco1 (configuration not stated)	–	–	–	–	–	·	·	·
CCCC(=O)OCCNc1cc(Sc2nc3ccccc3[nH]2)c2nonc2c1[N+](=O)[O-]	–	–	–	–	–	·	–	14%
O=C(CCNc1ccc(F)cc1)c1ccco1	–	–	–	–	5.4	11%	–	–
CN1CCN(/C=N/c2sc3c(c2C#N)CCCCC3)CC1	–	–	–	–	–	·	·	·
CCN(CC)CCNC(=O)Cn1cnc2sc(C)c(S(=O)(=O)N3CC(C)CC(C)C3)c2c1=O (configuration not stated)	–	–	–	–	–	·	·	·
COc1ccc(OC)c2sc(NC(=O)CCS(=O)(=O)c3ccccc3)nc12	–	–	–	–	–	·	·	·
C/C(N)=C(/C#N)C(=O)COC(=O)c1cc2c(s1)CCCC2	–	–	–	–	–	·	·	·
Cc1ccc(C(=O)NC(C#N)=C(Cl)Cl)cc1	·	·	·	–	9.82	21.0%	–	–
COc1cc(/C=C2\C(=O)ON=C2c2ccccc2)cc(Cl)c1O	–	90	–	-7.9	13	40%	–	253%
CC(C)(C)OC(=O)[C@H](Cc1ccccc1)NC(=O)c1nc[nH]c1C(=O)N1CCN(C(=O)OC(C)(C)C)CC1	–	–	–	–	–	·	·	·
O=C(Nc1ccccc1N1CCOCC1)c1cccc2c(Br)cccc12	–	–	–	–	–	·	·	·
O=C1Nc2ccccc2N(O)N1c1cc(-c2ccc(Cl)cc2)[nH]n1	–	–	–	–	–	·	·	·
COc1ccc(N2C(=O)CC(N3CCN(S(=O)(=O)c4c(F)cccc4F)CC3)C2=O)cc1OC (configuration not stated)	–	–	–	–	6.8	9.0%	–	–
Cc1ccc(/C=C/C(=O)NCCc2cccc(Cl)c2)o1	–	–	–	–	6.88	24.5%	–	–
O=C(CC12CC3CC(CC(C3)C1)C2)Nc1nncs1	–	–	–	–	–	·	·	·
CC(=O)Nc1cccc(C(=O)/C=C/c2ccc(F)cc2)c1	–	–	–	–	–	–	–	10%
O=C1Cc2ccccc2N1c1ccccc1	–	–	–	–	–	·	·	·
Cc1ccc(NC(=O)C(=Cc2ccc(C(=O)O)cc2)C(=O)Nc2ccc(C)cc2C)c(C)c1	–	–	–	–	10.6	18.5%	–	–
COc1ccccc1N1CCN(C(=O)c2oc3cc(C)c(C)cc3c2C)CC1	·	·	·	–	–	·	·	·
Cc1ccc(/C=C/C(=O)c2ccc(O)cc2)cc1	–	–	–	–	–	·	·	·
SMILES	MrgX1 allo act	MrgX1 agonist	MrgX1 antagonist	RGS4 pot	RGS4 inh	RGS4 block valid	RGS4 uninduced	M3R basal Ca ctr
COc1ccc(/C=C2/C(=O)ON=C2c2ccccc2)cc1OC	–	–	–	–	–	·	–	64%
O=C1/C(=C/c2ccc([N+](=O)[O-])cc2)C=C(c2ccccc2)N1c1ccccc1	–	–	–	–	–	–	–	–
COc1ccc(N(CC(=O)NC2CC3CCC2C3)S(=O)(=O)c2ccccc2)cc1Cl (configuration not stated)	–	–	–	–	–	·	·	·
COc1cc(CN2CCC(CCC(=O)NC3CC3)CC2)cc(Cl)c1OC	–	–	–	–	–	·	·	·
COc1cc(C=O)ccc1Oc1nnnn1-c1ccc(C(N)=O)cc1	–	–	–	–	–	·	·	·
CCCCC1=CC2=C(c3ccco3)C(=O)C(C)(OC(=O)c3ccc(OC)cc3)C(=O)C2=CN1CCc1ccccn1 (configuration not stated)	–	–	–	–	–	·	48%	–
O=C(O)c1ccc2c(c1)C(=O)N(c1cccc(C(=O)/C=C/c3ccccc3)c1)C2=O	–	–	–	–	14.6	68.0%	–	–
Cc1ccc(C)c(N2CCN(CCCNC(=O)Cn3c(=O)c4cccn4c4cccnc43)CC2)c1	–	–	–	–	–	·	·	·
COC(=O)c1sccc1NC(=S)N1CC(C)CC(C)C1 (configuration not stated)	–	–	–	–	–	·	·	·
CCOC(=O)[C@@H]1[C@H]2COc3ccccc3[C@@H]2N2C(=O)N(c3cccc(F)c3)C(=O)[C@]12C	–	–	–	–	–	–	–	–
O=C(CCN1Cc2ccccc2C1)c1ccc2c(c1)OCCO2	–	–	–	–	17	95%	–	23%
CC(=O)Nc1ccc(Nc2cc(C)nc3c(-c4ccccc4)c(C)nn23)cc1	–	–	–	–	8.6	13%	–	–
C#CCOC(=O)Nc1cccn(Cc2c(Cl)cccc2Cl)c1=O	–	–	–	–	–	·	·	·
CC(C)Sc1cc(N2CCOCC2)nc(-c2ccccc2)n1	–	–	–	–	–	–	30%	10%
CC1CCCN(C(=O)Nc2ccc(Br)cc2Cl)C1 (configuration not stated)	–	–	–	–	–	·	·	·
N#C/C(C(=O)Nc1ccc(Cl)cc1)=C(/S)Nc1ccccc1	–	–	–	–	–	·	·	·
N#C/C(=C\c1ccc(OC(F)F)cc1)C(=O)N1CCCCC1	–	–	–	–	5.85	16.0%	–	–
CCn1c2ccccc2c2cc(/C=N/NC(=O)c3ccc(O)cc3)ccc21	–	–	-6.3	–	–	·	–	–
Cc1ccc(S(=O)(=O)Nc2ccccc2F)cc1C(=O)NCCCN1CCCC1=O	–	–	–	–	–	·	·	·
Cc1ccc(-c2cn(-c3ccccc3)c(SCC(N)=O)n2)cc1C	–	–	–	–	4.7	9.5%	–	–
CCOc1ccc(-c2c(C(=O)N/N=C/c3ccc(OC(C)C)cc3)nnn2-c2nonc2N)cc1	–	–	–	–	–	·	–	–
CCCN(C(=O)Cc1c(C(=O)O)n(C)c2ccccc12)c1cccc(C)c1	–	–	–	–	6.2	12%	68%	12%
c1ccc(Nc2nc(N3CCCCC3)nc(N3CCCCC3)n2)cc1	–	–	–	–	5.2	26%	–	–
